This passage reports Activity results from ChEMBL document CHEMBL4118256, “Second Generation of Mannich Base-Type Derivatives with in Vivo Activity against Trypanosoma cruzi” (J Med Chem, 2018).

The source made the active and inactive calls. The calls are words filed in the database; no cut-off is given here. Bounds are passed on as bounds.

Data set [1] relates to Trypanosoma cruzi. The data set can be described thus: Antitrypanosomal activity against Trypanosoma cruzi MHOM/Pe/2011/Arequipa DTU 5 trypamastigotes infected in Balb/c mouse assessed as reduction in parasitaemia reactivation in bone marrow tissue at 20 mg/kg, po pretreated once daily for 5 consecutive days starting from day 10 post infection followed by cyclophosphamide-induced immunosuppression on day 100 post infection every 4 days for a maximum of 3 doses measured on day 127 post infection by PCR method. The class given is functional. Further details: scale not given: the % may be the effect or the level left. In a few lines:
(§1)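 Necropsy on day 127 pi after oral treatment and cyclophosphamide immunosuppression. Tissue DNA was amplified by PCR targeting the ~300 bp T. cruzi SOD gene, 200 nM each primer, 30 cycles with 55.5 °C annealing. Products run on 2 % agarose; positive organs counted out of six mice.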

Data set [2] deals with Mus musculus. The data set can be described thus: Hepatotoxicity in Balb/c mouse infected with Trypanosoma cruzi MHOM/Pe/2011/Arequipa DTU 5 trypamastigotes assessed as change in ratio of serum ALT to GPT level at 20 mg/kg, po once daily for 5 consecutive days starting from day 10 post infection measured on day 127 post infection by biochemical analysis relative to control. Type of data set: toxicity, organism-based. As to conditions: in vivo. In a few lines:
(§2)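 Serum clinical chemistry in Arequipa-infected female BALB/c mice. Oral 20 mg·kg-1 per day for 5 days, started day 10 or day 75 pi. Samples taken at day 16 pi or day 81 pi, and on necropsy day. Markers: CK-MB and LDH (U/L), AST, ALT and alkaline phosphatase (U/L), total bilirubin. Results scored relative to infected untreated controls; uninfected reference n = 15.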

Data set [3] has as its system Mus musculus. The experiment in a line: Cardiotoxicity in Balb/c mouse infected with Trypanosoma cruzi MHOM/Pe/2011/Arequipa DTU 5 trypamastigotes assessed as change in serum LDH level at 20 mg/kg, po once daily for 5 consecutive days starting from day 10 post infection measured on day 127 post infection by biochemical analysis relative to control. Type of data set: toxicity, organism-based. To be noted: in vivo. The essentials: as §2

Data set [4] has as its system Trypanosoma cruzi. The data set can be described thus: Antitrypanosomal activity against Trypanosoma cruzi MHOM/Pe/2011/Arequipa DTU 5 trypamastigotes infected in Balb/c mouse assessed as reduction in Ig-G level in serum at 20 mg/kg, po once daily for 5 consecutive days starting from day 75 post infection measured on day 81 post infection by ELISA. The class given is functional, organism-based. In a few lines:
(§3)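 Female BALB/c mice (8-10 weeks, 20-25 g), six per group, infected i.p. with 5 x 10^5 Arequipa bloodstream trypomastigotes. Compound was given orally once daily for 5 days from day 10 or day 75 pi, at 20 mg·kg-1 per day in 5 % DMSO/0.5 % HPMC. Anti-T. cruzi IgG in serum was measured by ELISA with Fe-SOD antigen, read as OD 490 nm.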
(In general: In an ELISA, binding on a coated surface is turned into a signal by an enzyme label.)

Data set [5] relates to Mus musculus. The data set can be described thus: Nephrotoxicity in Balb/c mouse infected with Trypanosoma cruzi MHOM/Pe/2011/Arequipa DTU 5 trypamastigotes assessed as decrease in uric acid level in serum at 20 mg/kg, po once daily for 5 consecutive days starting from day 75 post infection measured on day 127 post infection by biochemical analysis relative to control. Type of data set: toxicity, organism-based. Further details: scale not given: the % may be the effect or the level left. To be noted: in vivo.

Data set [6] has as its system Mus musculus. The data set can be described thus: Hepatotoxicity in Balb/c mouse infected with Trypanosoma cruzi MHOM/Pe/2011/Arequipa DTU 5 trypamastigotes assessed as increase in alkaline phosphatase level at 20 mg/kg, po once daily for 5 consecutive days starting from day 75 post infection measured on day 81 post infection by biochemical analysis relative to control. As to conditions: in vivo. The class given is toxicity, organism-based.

Data set [7] relates to Trypanosoma cruzi. The experiment in a line: Antitrypanosomal activity against Trypanosoma cruzi MHOM/Pe/2011/Arequipa DTU 5 trypamastigotes infected in Balb/c mouse assessed as reduction in Ig-G level in serum at 20 mg/kg, po once daily for 5 consecutive days starting from day 10 post infection measured on day 100 post infection by ELISA. The class given is functional, organism-based. The essentials:
as §3

Data set [8] relates to Mus musculus. The experiment in a line: Cardiotoxicity in Balb/c mouse infected with Trypanosoma cruzi MHOM/Pe/2011/Arequipa DTU 5 trypamastigotes assessed as change in ratio of creatine kinase in muscle to brain at 20 mg/kg, po once daily for 5 consecutive days starting from day 75 post infection measured on day 127 post infection by biochemical analysis relative to control. Type of data set: toxicity, organism-based. As to conditions: in vivo. In a few lines:
as §2

The test system of data set [9] is Trypanosoma cruzi. The data set can be described thus: Antitrypanosomal activity against Trypanosoma cruzi MHOM/Pe/2011/Arequipa DTU 5 trypamastigotes infected in Balb/c mouse assessed as reduction in Ig-G level in serum at 20 mg/kg, po pretreated once daily for 5 consecutive days starting from day 10 post infection followed by cyclophosphamide-induced immunosuppression on day 100 post infection every 4 days for a maximum of 3 doses measured on day 127 post infection by ELISA. The class given is functional, organism-based. The essentials:
as §3

Data set [10] relates to Mus musculus. The data set can be described thus: Nephrotoxicity in Balb/c mouse infected with Trypanosoma cruzi MHOM/Pe/2011/Arequipa DTU 5 trypamastigotes assessed as decrease in uric acid level in serum at […], po once daily for 5 consecutive days starting from day 75 post infection measured on day 127 post infection by biochemical analysis relative to control. The class given is toxicity, organism-based. Further details: scale not given: the % may be the effect or the level left. To be noted: in vivo.

The subject of data set [11] is Mus musculus. The experiment in a line: Hepatotoxicity in Balb/c mouse infected with Trypanosoma cruzi MHOM/Pe/2011/Arequipa DTU 5 trypamastigotes assessed as increase in ratio of serum AST to GOT level at […], po once daily for 5 consecutive days starting from day 10 post infection measured on day 127 post infection by biochemical analysis relative to control. Type of data set: toxicity, organism-based. As to conditions: in vivo.

Data set [12] has as its system Mus musculus. The data set can be described thus: Hepatotoxicity in Balb/c mouse infected with Trypanosoma cruzi MHOM/Pe/2011/Arequipa DTU 5 trypamastigotes assessed as increase in ratio of serum ALT to GPT level at […], po once daily for 5 consecutive days starting from day 10 post infection measured on day 127 post infection by biochemical analysis relative to control. Type of data set: toxicity, organism-based. To be noted: in vivo.

Data set [13] deals with Mus musculus. The data set can be described thus: Hepatotoxicity in Balb/c mouse infected with Trypanosoma cruzi MHOM/Pe/2011/Arequipa DTU 5 trypamastigotes assessed as increase in ratio of serum AST to GOT level at […], po once daily for 5 consecutive days starting from day 75 post infection measured on day 81 post infection by biochemical analysis relative to control. The class given is toxicity, organism-based. To be noted: in vivo.

Data set [14] has as its system Trypanosoma cruzi. The experiment in a line: Antitrypanosomal activity against Trypanosoma cruzi MHOM/Pe/2011/Arequipa DTU 5 trypamastigotes infected in Balb/c mouse assessed as reduction in parasitaemia reactivation in adipose tissue at 100 mg/kg, po pretreated once daily for 5 consecutive days starting from day 75 post infection followed by cyclophosphamide-induced immunosuppression on day 100 post infection every 4 days for a maximum of 3 doses measured on day 127 post infection by PCR method. The class given is functional. Further details: scale not given: the % may be the effect or the level left. In a few lines:
as §1

In data set [15] the test system is Trypanosoma cruzi. The data set can be described thus: Antitrypanosomal activity against Trypanosoma cruzi MHOM/Pe/2011/Arequipa DTU 5 trypamastigotes infected in Balb/c mouse assessed as reduction in parasitaemia level at 100 mg/kg, po once daily for 5 consecutive days starting from day 10 post infection measured up to day 50 post infection by Neubauer chamber method. Type of data set: functional, organism-based.

For data set [16], the system named is Trypanosoma cruzi. The data set can be described thus: Antitrypanosomal activity against Trypanosoma cruzi MHOM/Pe/2011/Arequipa DTU 5 epimastigotes assessed as effect on parasite glycerol pathway by measuring increase in glycerol excretion at IC25 after 72 hrs by 1H NMR method. The class given is functional, organism-based. The essentials: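 Arequipa epimastigotes exposed at IC25 for 72 h alongside an untreated control. Excreted catabolites were analysed by 1H NMR, and each peak is reported as % variation versus the control. Three separate determinations.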

Data set [17] concerns Mus musculus. The data set can be described thus: Nephrotoxicity in Balb/c mouse infected with Trypanosoma cruzi MHOM/Pe/2011/Arequipa DTU 5 trypamastigotes assessed as increase in urea level in serum at […], po once daily for 5 consecutive days starting from day 75 post infection measured on day 81 post infection by biochemical analysis relative to control. Type of data set: toxicity, organism-based. As to conditions: in vivo.

As to `O=C(Cn1ccnc1[N+](=O)[O-])NCc1ccccc1` [BENZNIDAZOLE], the Activity in the data set with Trypanosoma cruzi [1] is on record as 33%; with Mus musculus [2], under 10%; in the data set on Mus musculus [3], under 10%; in the data set on Mus musculus [5] it was “<= 20%”; in the data set with Mus musculus [6], over 40%; in the data set on Mus musculus [8], under 10%. Also, the outcome in the data set with Trypanosoma cruzi [4] was inactive. For the same molecule, the result in the data set on Trypanosoma cruzi [7] and in the data set with Trypanosoma cruzi [9] was Active.

Take `COc1ccc(C(=O)CCN2CCN(c3ccc([N+](=O)[O-])cc3)CC2)cc1`: the Activity entry with Mus musculus [10], with Mus musculus [11], in the data set with Mus musculus [12] and with Mus musculus [13] was “<= 30%” in each case.

As for `COc1ccc(C(=O)CCN2CCN(c3ccc(Cl)cc3)CC2)cc1`, the Activity in the data set with Trypanosoma cruzi [14] turned out to be 78%. Further, the result in the data set with Trypanosoma cruzi [15] was Active.

Turning to `COc1ccc(C(=O)CCN2CCN(c3ccc(F)cc3)CC2)cc1`, the outcome with Trypanosoma cruzi [16] was Active. The Activity entry in the data set with Mus musculus [17] is on record as “<= 30%”.
